{
  "source": "paper PMC5568800",
  "about": "(Investigative ophthalmology & visual science, 2009)",
  "key": {"W587F X2IRBP [1]": {"molecular_target": "W587F X2IRBP", "experiment": "Titration monitoring quenching of tryptophan fluorescence, W587F mutant", "assay_type": "binding, Xenopus"}, "W450F X2IRBP [2]": {"molecular_target": "W450F X2IRBP", "experiment": "Energy transfer titration, W450F mutant", "assay_type": "binding, Xenopus", "details": "read-out: Kd, Energy Transfer, all-trans retinol, Figure 4", "outline": "(§1)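 Tag-free Xenopus IRBP second module (residues 313–612; His-tag cut by TEV protease), expressed in E. coli BLR(DE3) at 22°C for 18 h and purified on nickel then Q Sepharose columns. Titrated with all-trans retinol (fresh ethanol stock) and read by energy transfer (ex 280 nm, em 480 nm). Runs alternated between the two mutants, three per mutant, then averaged. Kd and N from a nonlinear least-squares fit to a single-class, noninteracting-site equation.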"}, "[3]": {"molecular_target": "X2IRBP (second module of Xenopus IRBP), wild-type sequence", "experiment": "Titration monitoring quenching of tryptophan", "assay_type": "binding", "details": "read-out: Kd, Quenching, excitation 280 nm, emission 340 nm", "outline": "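Purified X2IRBP (Xenopus IRBP 313–612, TEV-cleaved His-fusion, Ni plus Q Sepharose purified) was titrated with all-trans or 11-cis retinol (ethanol stocks). Protein fluorescence at 340 nm (excitation 280 nm) was normalized to maximal quenching. All-trans data were averaged over three independent titrations. Kd and N came from a nonlinear least-squares fit to a noninteracting single-site-class binding equation.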"}, "[4]": {"molecular_target": "X2IRBP (second module of Xenopus IRBP), wild-type sequence", "experiment": "Energy transfer titration, X2IRBP of wild-type sequence", "assay_type": "binding", "details": "read-out: Kd, Energy Transfer; all-trans retinol; excitation 280 nm, emission 480 nm; Figure 4", "outline": "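X2IRBP (Xenopus IRBP residues 313–612) was expressed in E. coli BLR(DE3) as a His-tag fusion, TEV-cleaved, and purified by Ni-affinity and Q Sepharose. Concentration was set by A280 and amino acid analysis. All-trans retinol from fresh ethanol stocks was titrated in. Three independent titrations were averaged. Kd and N came from a nonlinear least-squares fit assuming a single class of noninteracting sites.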"}, "[5]": {"molecular_target": "X2IRBP (second module of Xenopus IRBP), wild-type sequence", "assay_type": "binding", "details": "read-out: Kd, Enhancement", "outline": "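Purified X2IRBP (Xenopus IRBP 313–612; His-fusion, TEV-cleaved, Ni and anion-exchange purified; quantified by A280 and amino acid analysis) was titrated with all-trans or 11-cis retinol. 11-cis retinol was made by NaBH4 reduction of 11-cis retinal. For all-trans, nonspecific signal from titration into fluorescence-matched NAT was subtracted and three independent titrations were averaged. Kd came from a nonlinear least-squares single-site-class fit.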"}, "W450F X2IRBP [6]": {"molecular_target": "W450F X2IRBP", "experiment": "Titration monitoring enhancement of retinol fluorescence, W450F mutant", "assay_type": "binding, Xenopus", "outline": "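All-trans retinol titration of the E. coli-expressed, TEV-cleaved Xenopus X2IRBP mutant, read as retinol fluorescence enhancement (ex 330 nm, em 480 nm). Nonspecific signal was subtracted using a titration into fluorescence-matched NAT solution, and the inner filter effect was corrected graphically. Three independent titrations were averaged. Kd from a nonlinear least-squares fit assuming a single type of noninteracting site.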"}, "W587F X2IRBP [7]": {"molecular_target": "W587F X2IRBP", "experiment": "Energy transfer titration, W587F mutant", "assay_type": "binding, Xenopus", "details": "read-out: Kd, Energy Transfer, all-trans retinol, Figure 4", "outline": "as §1"}, "W450F X2IRBP [8]": {"tested_on": "W450F X2IRBP", "experiment": "Titration monitoring quenching of tryptophan fluorescence, W450F mutant", "assay_type": "binding, Xenopus", "details": "all-trans retinol, excitation 280 nm, emission 340 nm", "outline": "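Intrinsic tryptophan fluorescence quenching (ex 280 nm, em 340 nm) of tag-free recombinant Xenopus X2IRBP mutants during all-trans retinol titration. Signal normalized to the maximum quenching. Runs alternated between the W450F and W587F proteins, three titrations each, and were averaged. Binding parameters from a nonlinear least-squares fit to a single-class, noninteracting-site equation.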"}, "X2IRBP": {"tested_on": "X2IRBP", "assay_type": "binding, Xenopus", "details": "oleic acid 0.67 to 2.66 μM; X2IRBP 1 μM; retinol fluorescence enhancement", "outline": "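X2IRBP (1 μM; recombinant Xenopus, tag removed by TEV) titrated with all-trans or 11-cis retinol in the presence of oleic acid at 0.67 to 2.66 μM. Binding followed by retinol fluorescence enhancement (ex 330 nm, em 480 nm).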"}, "W587F X2IRBP [9]": {"molecular_target": "W587F X2IRBP", "experiment": "Titration monitoring enhancement of retinol fluorescence, W587F mutant", "assay_type": "binding, Xenopus", "details": "read-out: Kd, Enhancement, 11-cis retinol, excitation 324 nm, emission 475 nm, Figure 7", "outline": "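The W587F mutant was introduced into X2IRBP-pET30 by site-directed mutagenesis, sequence-verified, then expressed in E. coli BLR(DE3) (1 mM IPTG, 22°C, 18 h) and purified by Ni-affinity, TEV cleavage and Q Sepharose. 11-cis retinol, made by NaBH4 reduction of 11-cis retinal and HPLC-checked, was titrated in. Kd came from a nonlinear least-squares single-site-class fit.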"}, "[10]": {"details": "11-cis retinol, X2IRBP of wild-type sequence, Figure 6"}},
  "note": "Like-named read-outs stand apart in the source and are kept apart here.",
  "data": [
    {"smiles": "CC1=C(/C=C/C(C)=C/C=C/C(C)=C/CO)C(C)(C)CCC1", "note": "[all-trans retinol]", "values": [
      {"measurement": "Kd", "setting": "W587F X2IRBP [1]; read-out: Kd, Quenching, all-trans retinol, titrations of Figure 4", "value": "0.05 ± 0.01", "unit": "µM"},
      {"measurement": "Kd", "setting": "W450F X2IRBP [2]", "value": "0.29 ± 0.08", "unit": "µM"},
      {"measurement": "Kd", "setting": "[3]; all-trans retinol, Figure 4", "value": "0.008 ± 0.003", "unit": "µM"},
      {"measurement": "Kd", "setting": "[4]", "value": "0.033 ± 0.008", "unit": "µM"},
      {"measurement": "Kd", "setting": "[5]; all-trans retinol, excitation 330 nm, emission 480 nm, Figure 4", "value": "0.07 ± 0.02", "unit": "µM"},
      {"measurement": "Kd", "setting": "W450F X2IRBP [6]; read-out: Kd, Enhancement, all-trans retinol, titrations of Figure 4", "value": "0.45 ± 0.11", "unit": "µM"},
      {"measurement": "Kd", "setting": "W587F X2IRBP [7]", "value": "0.1 ± 0.01", "unit": "µM"},
      {"measurement": "Quenching of tryptophan fluorescence (result in words)", "setting": "W450F X2IRBP [8]", "value": "No significant quenching"}
    ]},
    {"smiles": "CCCCCCCC/C=C\\CCCCCCCC(=O)O", "note": "[oleic acid]", "values": [
      {"measurement": "Manner of inhibition of 11-cis and all-trans retinol binding to X2IRBP", "setting": "X2IRBP", "value": "noncompetitive"}
    ]},
    {"smiles": "CC1=C(/C=C/C(C)=C/C=C\\C(C)=C\\CO)C(C)(C)CCC1", "note": "[11-cis retinol]", "values": [
      {"measurement": "Kd", "setting": "W587F X2IRBP [1]; read-out: Kd, Quenching, 11-cis retinol, excitation 280 nm, emission 340 nm, Figure 7", "value": "0.024 ± 0.01", "unit": "µM"},
      {"measurement": "Kd", "setting": "W587F X2IRBP [9]", "value": "0.132 ± 0.056", "unit": "µM"},
      {"measurement": "Kd", "setting": "[3]; [10]", "value": "0.042 ± 0.009", "unit": "µM"},
      {"measurement": "Kd", "setting": "[5]; [10]", "value": "0.077 ± 0.015", "unit": "µM"},
      {"measurement": "Kd", "setting": "W450F X2IRBP [6]; read-out: Kd, Enhancement, 11-cis retinol, excitation 324 nm, emission 475 nm, Figure 7", "value": "0.218 ± 0.062", "unit": "µM"}
    ]}
  ]
}
